# Assays:
# [1] = target: T1, Melatonin receptor type 1A (Homo sapiens, UniProt P48039); test: Displacement of 2-[125I]-Iodomelatonin from human MT1 receptor expressed in CHO cell membranes after 120 mins by filter binding method
# Outline: (§1)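 Membranes from CHO cells stably expressing human MT1 or MT2 were incubated with 20 pM 2-[125I]-iodomelatonin and test drug in 50 mM Tris-HCl pH 7.4, 5 mM MgCl2, for 120 min at 37 °C. Nonspecific binding was set with 1 µM melatonin. Filtration onto PEI-soaked GF/B filters. Seven concentrations in duplicate gave IC50, converted to Ki by Cheng-Prusoff. Ki is the geometric mean of ≥2 experiments.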
# [2] = target: T2, Melatonin receptor type 1B (Homo sapiens, UniProt P49286); test: Displacement of 2-[125I]-Iodomelatonin from human MT2 receptor expressed in CHO cell membranes after 120 mins by filter binding method; outline: as §1
# T2 sequence (P49286 whole entry): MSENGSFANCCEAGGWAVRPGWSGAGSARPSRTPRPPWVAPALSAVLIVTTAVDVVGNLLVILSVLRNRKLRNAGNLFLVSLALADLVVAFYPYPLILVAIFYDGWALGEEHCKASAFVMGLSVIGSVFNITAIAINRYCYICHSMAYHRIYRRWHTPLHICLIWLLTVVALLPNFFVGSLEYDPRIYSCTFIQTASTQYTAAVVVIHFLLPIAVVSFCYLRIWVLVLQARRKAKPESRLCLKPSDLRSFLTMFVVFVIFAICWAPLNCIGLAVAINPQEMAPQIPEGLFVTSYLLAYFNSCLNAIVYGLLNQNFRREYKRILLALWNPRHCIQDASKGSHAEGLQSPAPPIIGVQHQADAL
# Homo sapiens = species: Homo sapiens; test: Selectivity ratio of Ki for human MT1 receptor to Ki for human MT2 receptor
# [3] = target: T1, Melatonin receptor type 1A; test: Intrinsic activity at human MT1 receptor expressed in CHO cell membranes after 1 hr by [35S]GTPgammaS binding assay; assay type: functional
# Outline: (§2)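 CHO-MT1 or MT2 membranes (20 µg/mL) were incubated with drug and 0.2 nM [35S]GTPγS for 1 h at room temperature. Buffer was 20 mM HEPES pH 7.4, 100 mM NaCl, 3 µM GDP, 3 mM MgCl2, 20 µg/mL saponin. Nonspecific binding was set with 10 µM GTPγS, followed by filtration. Seven concentrations in duplicate gave Emax, relative to 1 µM melatonin. Emax is the arithmetic mean ± SEM of ≥2 experiments.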
# [4] = target: T3, Melatonin receptor type 1B (Homo sapiens) (UniProt P49286); test: (§3) Intrinsic activity at human MT2 receptor expressed in CHO cell membranes after 1 hr by [35S]GTPgammaS binding assay; assay type: functional; outline: as §2
# T3 sequence (whole entry): T2 sequence (P49286 whole entry)
# [5] = target: T2, Melatonin receptor type 1B; test: as §3; assay type: functional; outline: as §2
# T1 sequence (P48039 whole entry): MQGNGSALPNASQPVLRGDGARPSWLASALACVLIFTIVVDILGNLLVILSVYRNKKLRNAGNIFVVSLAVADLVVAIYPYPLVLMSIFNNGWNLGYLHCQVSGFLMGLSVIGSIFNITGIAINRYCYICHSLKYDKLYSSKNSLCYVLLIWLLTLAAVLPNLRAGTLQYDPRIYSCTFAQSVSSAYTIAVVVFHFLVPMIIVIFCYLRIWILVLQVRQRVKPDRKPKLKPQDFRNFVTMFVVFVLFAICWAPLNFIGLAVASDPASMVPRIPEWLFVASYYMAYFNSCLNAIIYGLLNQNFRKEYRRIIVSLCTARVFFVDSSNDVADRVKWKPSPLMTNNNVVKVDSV
Structure (SMILES),Ki [1] [nM],Ki [2] [nM],Ratio Ki (Homo sapiens),Emax [3] [%],Emax [4] [%],EC50 [3] [nM],EC50 [5] [nM]
CCC(=O)NCC1=C(c2ccccc2)c2ccccc2CC1,28,3.8,7.4,16,30,–,–
CCC(=O)NC[C@@H]1CCc2ccccc2[C@H]1c1ccccc1 (racemic),62,0.23,270,61,78,–,–
CCN1CC(CNC(C)=O)Cc2ccccc21 (racemic),20,1,20,–,59,> 10000,7
CCC(=O)NC1Cc2ccccc2N(c2ccccc2)C1 (racemic),22,2,11,29,41,20,1
CCC(=O)NC[C@@H]1CN(C)c2ccccc2[C@@H]1c1ccccc1 (racemic),3.4,0.48,7.1,82,75,–,–
CC(=O)NCC1CNc2ccccc2C1 (racemic),430,110,3.9,–,–,–,–
CC(=O)NCC1Cc2ccccc2N(c2ccccc2)C1 (racemic) [listing 1 of 2 here],2.4 to 3,0.3 to 1.2,–,–,–,> 10000,> 10000
CCC(=O)NC[C@@H]1CCc2ccccc2[C@@H]1c1ccccc1 (racemic),3.5,0.22,16,56,75,–,–
CC(=O)NCC1Cc2ccccc2N(Cc2ccccc2)C1 (racemic),59,1,59,–,28,–,3
CC(=O)NCC1Cc2ccccc2N(C)C1 (racemic),83,15,5.5,–,32,> 10000,10
CC(=O)NCC1Cc2ccccc2N(CCc2ccccc2)C1 (racemic),246,47,5.2,–,47,–,80
CCC(=O)NC1Cc2ccccc2N(Cc2ccccc2)C1 (racemic),892,6,149,–,–,–,> 10000
CC(=O)NCC1Cc2ccccc2N(c2ccccc2)C1 (racemic) [listing 2 of 2 here],–,–,10,27,10,–,–
"CC(=O)NCC1Cc2ccccc2N(c2ccccc2)C1 (single isomer, unassigned; (-)) [listing 1 of 2 here]",3.02,1.38,–,–,–,–,–
"CC(=O)NCC1Cc2ccccc2N(c2ccccc2)C1 (single isomer, unassigned; (-)) [listing 2 of 2 here]",–,–,–,30,29,–,–
CC(=O)NCC1Cc2ccccc2N(c2ccccc2)C1 (stereo in doubt; (+)-15e) [listing 1 of 2 here],1.58,0.78,–,–,–,–,–
CC(=O)NCC1Cc2ccccc2N(c2ccccc2)C1 (stereo in doubt; (+)-15e) [listing 2 of 2 here],–,–,–,25,5,–,–

# Reference: ChEMBL document CHEMBL4043301, “Tetrahydroquinoline Ring as a Versatile Bioisostere of Tetralin for Melatonin Receptor Ligands” (J Med Chem, 2018)
